Results gathered from unrelated publications.
Compare with care: the assays were run in different laboratories.
PIK3CG: Phosphatidylinositol 4,5-bisphosphate 3-kinase catalytic subunit gamma isoform (PIK3CG, Homo sapiens, UniProt P48736)
PTGS2: Prostaglandin G/H synthase 2 (PTGS2, Homo sapiens, UniProt P35354)
Inositol-tetrakisphosphate 1-kinase: Inositol-tetrakisphosphate 1-kinase (Homo sapiens, UniProt Q13572)

Structure (SMILES) | target | assay | conditions | IC50 [nM]
CC(C)c1cccc(C(C)C)c1N=C1C(=O)Nc2ccccc21 | PIK3CG | enzyme activity, inhibitor, ADP detection | – | 12.6
NS(=O)(=O)c1ccc(-n2nc(C(=O)NN3C(=O)CCC3=O)cc2-c2ccccc2)cc1 | PTGS2 | enzyme activity, inhibitor | – | 3630
FC(F)(F)CN1CC(n2cc(Oc3ccn4nc(Cl)cc4n3)cn2)C1 | Very long chain fatty acid elongase 7 (Homo sapiens, UniProt A1L3X0) | enzyme activity, inhibitor | – | > 99000
CN(C)C(=O)c1cc2cnc(Nc3cc(C(F)(F)F)c(-c4ccc5c(=O)cc(N6CCOCC6)oc5c4)cn3)nc2n1C1CCCC1 | PIK3CG | enzyme activity, inhibitor, radiometric | – | > 10000
Nc1ncnc2c1cnn2C1CCCCC1 | Inositol-tetrakisphosphate 1-kinase | enzyme activity, inhibitor, ADP detection | – | 440
COc1cc(N=C2C(=O)N(Cc3ccccc3)c3ccccc32)cc(OC)c1 | PIK3CG | enzyme activity, inhibitor, ADP detection | – | 1.94
CN(C)C(=O)c1cc2cnc(Nc3ccc(-c4cccc5c(=O)cc(N6CCOCC6)oc45)cc3)nc2n1C1CCCC1 | PIK3CG | enzyme activity, inhibitor, radiometric | – | > 10000
C=CC(=O)N1CCN(c2nc(=O)n(-c3c(C)ccnc3C(C)C)c3nc(-c4c(O)cccc4F)c(F)cc23)[C@@H](C)C1 | GTPase NRas (NRAS, Homo sapiens, UniProt P01111, C181S/C186S/G12C) | enzyme activity, inhibitor | – | 57.2
O=C(CCNC(=O)CNC(=O)CC(c1ccccc1)(c1ccccc1)c1ccccc1)NC[C@H]1CCCN(Cc2ccc(F)cc2)C1 | Muscarinic acetylcholine receptor M3 (CHRM3, Homo sapiens, UniProt P20309) | ligand displacement, radioligand | cell membranes | 400
O=C1C(=Nc2ccc(Cl)cc2Br)c2ccccc2N1Cc1ccc([N+](=O)[O-])cc1 | PIK3CG | enzyme activity, inhibitor, ADP detection | – | 2.89
CN(C)C(=O)c1cc2cnc(Nc3ccc(-c4ccc5c(=O)cc(N6CCOCC6)oc5c4)cc3)nc2n1C1CCCC1 | PIK3CG | enzyme activity, inhibitor, radiometric | – | 3390
Nc1ncnc2c1ncn2[C@@H]1O[C@H](CO)[C@@H](O)[C@@H]1F | Inositol-tetrakisphosphate 1-kinase | enzyme activity, inhibitor, ADP detection | – | 3700
CN(C)C(=O)c1cc2cnc(Nc3cc(C(F)(F)F)c(-c4cccc5c(=O)cc(N6CCOCC6)oc45)cn3)nc2n1C1CCCC1 | PIK3CG | enzyme activity, inhibitor, radiometric | – | > 10000
O=C1C(=Nc2ccccc2I)c2ccccc2N1Cc1ccc([N+](=O)[O-])cc1 | PIK3CG | enzyme activity, inhibitor, ADP detection | – | 1.52
CN(C)C(=O)c1cc2cnc(Nc3cc(C(=O)O)cc(-c4ccc5c(=O)cc(N6CCOCC6)oc5c4)c3)nc2n1C1CCCC1 | PIK3CG | enzyme activity, inhibitor, radiometric | – | 17300
Nc1ncnc2c1ncn2[C@@H]1O[C@H](CO)C[C@H]1O | Inositol-tetrakisphosphate 1-kinase | enzyme activity, inhibitor | – | 3100
CC(C)NC(=O)COc1cccc(-c2nc(Nc3ccc4[nH]ncc4c3)c3ccccc3n2)c1 | UDP-glucuronosyltransferase 1A1 (UGT1A1, Homo sapiens, UniProt P22309) | enzyme activity, inhibitor | – | 60.9
CC(C)c1cccc(C(C)C)c1N=C1C(=O)N(Cc2ccc(Br)cc2)c2ccccc21 | PIK3CG | enzyme activity, inhibitor, ADP detection | – | 4.06
NS(=O)(=O)c1ccc(-n2nc(C(=O)NN=Cc3ccccc3O)cc2-c2ccccc2)cc1 | PTGS2 | enzyme activity, inhibitor | – | 1550
CC(C)c1cccc(C(C)C)c1N=C1C(=O)N(Cc2ccccc2)c2ccccc21 | PIK3CG | enzyme activity, inhibitor, ADP detection | – | 1.68
NS(=O)(=O)c1ccc(-n2nc(-c3nnc(CCl)o3)cc2-c2ccccc2)cc1 | PTGS2 | enzyme activity, inhibitor | – | 2640
CN(C)C(=O)c1cc2cnc(Nc3ccc(-c4cccc5c(=O)cc(N6CCNCC6)oc45)cc3)nc2n1C1CCCC1 | PIK3CG | enzyme activity, inhibitor, radiometric | – | > 10000
Nc1ncnc2c1ncn2C1CCCC1 | Inositol-tetrakisphosphate 1-kinase | enzyme activity, inhibitor | – | 26
CCc1ccc(N=C2C(=O)N(Cc3ccccc3)c3ccccc32)cc1 | PIK3CG | enzyme activity, inhibitor, ADP detection | – | 2.09
